Tests used:
Carbonic anhydrase 7 [1] = biological target: T1, Carbonic anhydrase 7 (Homo sapiens, UniProt P43166); test: Binding affinity to human recombinant CA7 assessed as association rate constant after 30 secs by surface plasmon resonance assay; settings: read-out: kon (M-1-s-1)
Carbonic anhydrase 2 [2] = biological target: T2, Carbonic anhydrase 2 (Homo sapiens, UniProt P00918); test: Binding affinity to human recombinant CA2 expressed in Escherichia coli assessed as association rate constant after 30 secs by surface plasmon resonance assay; settings: read-out: kon (M-1-s-1)
Carbonic anhydrase 12 [3] = biological target: T3, Carbonic anhydrase 12 (Homo sapiens, UniProt O43570); test: Binding affinity to human recombinant CA12 catalytic domain assessed as dissociation rate constant after 30 secs by surface plasmon resonance assay
Carbonic anhydrase 2 [4] = biological target: T2, Carbonic anhydrase 2; test: Binding affinity to human recombinant CA2 expressed in Escherichia coli assessed as dissociation rate constant after 30 secs by surface plasmon resonance assay
Carbonic anhydrase 12 [5] = biological target: T3, Carbonic anhydrase 12; test: Binding affinity to human recombinant CA12 catalytic domain assessed as association rate constant after 30 secs by surface plasmon resonance assay; settings: read-out: kon (M-1-s-1)
Carbonic anhydrase 7 [6] = biological target: T1, Carbonic anhydrase 7; test: Binding affinity to human recombinant CA7 assessed as dissociation rate constant after 30 secs by surface plasmon resonance assay
Carbonic anhydrase 1 [7] = biological target: T4, Carbonic anhydrase 1 (Homo sapiens, UniProt P00915); test: Binding affinity to human recombinant CA1 expressed in Escherichia coli assessed as association rate constant after 30 secs by surface plasmon resonance assay
Summary of the method: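 Full-length enzyme amine-coupled to a carboxymethyl-dextran chip (75 µg/mL in 10 mM sodium acetate pH 5, about 6000 RU). SPR at 25 °C in PBST pH 7.4 with 2% DMSO. Ligands injected as 2-fold series, 15.6–2000 nM, at 30 or 90 µL/min. Association 30 s, dissociation 180 s. Regeneration with 200 µM sulphanilamide. ka from non-linear fit to a one-step binding model with mass transport.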

Carbonic anhydrase 1 [8] = biological target: T4, Carbonic anhydrase 1; test: Binding affinity to human recombinant CA1 expressed in Escherichia coli assessed as dissociation rate constant after 30 secs by surface plasmon resonance assay
Summary of the method: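 CA I immobilized by amine coupling (75 µg mL−1 in 10 mM sodium acetate, pH 5) to about 6000 RU. SPR run at 25 °C in PBST with 2 % DMSO, pH 7.4. Ligand given as 2-fold series, 15.6–2000 nM, at 30 or 90 µL min−1. Association 30 s, dissociation 180 s; sulphanilamide 200 µM regeneration where needed. kd from non-linear fit to one-step binding with mass transport.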

Carbonic anhydrase 13 [9] = biological target: T5, Carbonic anhydrase 13 (Homo sapiens, UniProt Q8N1Q1); test: Binding affinity to human recombinant CA13 assessed as dissociation rate constant after 30 secs by surface plasmon resonance assay
Carbonic anhydrase 13 [10] = biological target: T5, Carbonic anhydrase 13; test: Binding affinity to human recombinant CA13 assessed as association rate constant after 30 secs by surface plasmon resonance assay; settings: read-out: kon (M-1-s-1)

T4 sequence (P00915 whole entry): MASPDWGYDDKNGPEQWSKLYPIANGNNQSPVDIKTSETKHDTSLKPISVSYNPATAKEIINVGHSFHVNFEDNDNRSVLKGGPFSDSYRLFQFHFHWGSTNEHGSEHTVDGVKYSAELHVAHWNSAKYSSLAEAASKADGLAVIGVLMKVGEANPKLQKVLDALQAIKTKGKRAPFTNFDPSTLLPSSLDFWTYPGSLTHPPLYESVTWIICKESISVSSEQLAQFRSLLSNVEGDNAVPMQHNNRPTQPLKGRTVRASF
T5 sequence (Q8N1Q1 whole entry): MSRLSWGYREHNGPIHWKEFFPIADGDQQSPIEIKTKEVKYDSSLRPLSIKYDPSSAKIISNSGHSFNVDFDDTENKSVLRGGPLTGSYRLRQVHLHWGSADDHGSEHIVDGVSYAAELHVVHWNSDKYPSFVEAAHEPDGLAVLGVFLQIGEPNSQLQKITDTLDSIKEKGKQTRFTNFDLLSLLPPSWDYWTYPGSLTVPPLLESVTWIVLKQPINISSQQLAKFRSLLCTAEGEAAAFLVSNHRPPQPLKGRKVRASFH
T1 sequence (P43166 whole entry): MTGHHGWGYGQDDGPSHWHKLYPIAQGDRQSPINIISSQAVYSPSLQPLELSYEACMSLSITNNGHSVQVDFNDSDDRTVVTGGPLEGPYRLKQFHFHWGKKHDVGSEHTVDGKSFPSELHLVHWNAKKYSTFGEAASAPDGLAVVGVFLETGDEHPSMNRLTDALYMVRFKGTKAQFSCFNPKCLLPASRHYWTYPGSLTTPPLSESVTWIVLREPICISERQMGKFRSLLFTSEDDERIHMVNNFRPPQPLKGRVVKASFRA
T3 sequence (O43570 whole entry, the tested form may be a part): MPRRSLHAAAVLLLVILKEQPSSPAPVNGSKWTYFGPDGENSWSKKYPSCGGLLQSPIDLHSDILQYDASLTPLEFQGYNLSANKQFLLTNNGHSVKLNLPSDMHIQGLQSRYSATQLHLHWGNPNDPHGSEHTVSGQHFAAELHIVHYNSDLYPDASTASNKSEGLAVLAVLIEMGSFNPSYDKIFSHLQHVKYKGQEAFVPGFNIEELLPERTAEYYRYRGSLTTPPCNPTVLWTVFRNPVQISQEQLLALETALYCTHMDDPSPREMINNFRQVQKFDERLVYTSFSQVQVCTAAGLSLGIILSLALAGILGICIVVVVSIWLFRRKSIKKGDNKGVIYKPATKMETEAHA

| Compound | kon (Carbonic anhydrase 7 [1]) [M⁻¹ s⁻¹] | kon (Carbonic anhydrase 2 [2]) [M⁻¹ s⁻¹] | koff (Carbonic anhydrase 12 [3]) [s⁻¹] | koff (Carbonic anhydrase 2 [4]) [s⁻¹] | kon (Carbonic anhydrase 12 [5]) [M⁻¹ s⁻¹] | koff (Carbonic anhydrase 7 [6]) [s⁻¹] | kon (Carbonic anhydrase 1 [7]) [M⁻¹ s⁻¹] | koff (Carbonic anhydrase 1 [8]) [s⁻¹] | koff (Carbonic anhydrase 13 [9]) [s⁻¹] | kon (Carbonic anhydrase 13 [10]) [M⁻¹ s⁻¹] |
| --- | --- | --- | --- | --- | --- | --- | --- | --- | --- | --- |
| CNc1c(F)c(S(N)(=O)=O)c(F)c(F)c1S(=O)(=O)CCc1ccccc1 [carbonic anhydrase (CA) inhibitors, benzenesulphonamide ligand, 14] | 290000 | 1.3e+06 | 0.14 | 0.0082 | 1.5e+06 | 0.013 | 390000 | 0.01 | – | – |
| COc1ccc(CNc2c(F)c(F)c(F)c(F)c2S(N)(=O)=O)cc1 [carbonic anhydrase (CA) inhibitors, benzenesulphonamide ligand, 15] | 30000 | 390000 | – | 0.026 | – | 0.14 | 110000 | 0.0066 | 0.022 | 100000 |
| CCCS(=O)(=O)c1c(F)c(F)c(S(N)(=O)=O)c(F)c1NC1CCCCCCC1 [carbonic anhydrase (CA) inhibitors, benzenesulphonamide ligand, 13] | 49000 | 86000 | – | 0.0087 | – | 0.002 | – | – | 0.0079 | 510000 |
| CCCSc1c(F)c(F)c(S(N)(=O)=O)c(NC2CCCCCCC2)c1F [carbonic anhydrase (CA) inhibitors, benzenesulphonamide ligand, 12] | 20000 | – | 0.05 | – | 130000 | 0.01 | – | – | – | – |
| CC(C)(C)Nc1c(F)c(S(N)(=O)=O)c(F)c(F)c1S(=O)(=O)CCc1ccccc1 [carbonic anhydrase (CA) inhibitors, benzenesulphonamide ligand, 15] | – | – | 0.011 | – | 180000 | – | – | – | – | – |
| NS(=O)(=O)c1c(F)c(F)c(N2CCCCC2)c(F)c1F [carbonic anhydrase (CA) inhibitors, benzenesulphonamide ligand, 16] | 2.6e+06 | 1.4e+06 | 0.041 | 0.0093 | 880000 | 0.071 | – | – | 0.011 | 920000 |
